Publication PMC2854813 (Advanced synthesis & catalysis, 2009)
Read-outs that look alike come from different tables or passages of the source. One block for each molecule: values may come before it.

Legend:
PETNR [1] = molecular target: T1, PETNR (Enterobacter cloacae, UniProt P71278); experiment: Substrate screen of PETNR by spectrophotometric assays or GC analysis; format: biochemical, Enterobacter cloacae st. PB2
T1 sequence (P71278 1-365): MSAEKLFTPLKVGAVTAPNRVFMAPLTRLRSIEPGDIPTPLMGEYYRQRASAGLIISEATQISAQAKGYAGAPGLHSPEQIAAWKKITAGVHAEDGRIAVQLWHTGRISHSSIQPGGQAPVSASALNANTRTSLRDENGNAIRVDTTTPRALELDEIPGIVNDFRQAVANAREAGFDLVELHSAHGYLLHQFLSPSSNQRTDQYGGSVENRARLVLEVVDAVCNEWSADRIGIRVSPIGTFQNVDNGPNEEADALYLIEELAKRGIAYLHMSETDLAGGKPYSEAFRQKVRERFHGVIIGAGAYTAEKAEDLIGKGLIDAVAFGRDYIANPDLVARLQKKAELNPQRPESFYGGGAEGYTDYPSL

PETNR [2] = molecular target: T1, PETNR; experiment: Steady-state kinetics of PETNR with α,β-unsaturated activated alkenes; format: biochemical, Enterobacter cloacae st. PB2; settings: for Km / kcat: apparent, 5% ethanol
PETNR [3] = molecular target: T1, PETNR; experiment: Enzyme concentration dependence of the reduction of ketoisophorone by PETNR; format: biochemical, Enterobacter cloacae st. PB2; settings: 2 h, pH 7.0, 3a 5 mM, NADPH 6 mM
Procedure, shortened: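 Ketoisophorone (5 mM) and NADPH (6 mM) with varied PETNR in 50 mM phosphate pH 7.0, shaken at 130 rpm at 30 °C for 2 h. Extraction was into ethyl acetate containing internal standard. Conversion was by GC (DB-Wax) and ee by GC on a Chirasil-DEX-CB column.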

PETNR [4] = molecular target: T1, PETNR; experiment: Time course of ketoisophorone reduction and product racemisation, PETNR 0.02 μM; format: biochemical, Enterobacter cloacae st. PB2
Procedure, shortened: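 Racemisation time course of ketoisophorone reduction at pH 7.0 over 24 h; substrate added in DMF (2% final). Controls at 8 h either removed enzyme by 10 kDa spin filtration (5000 rpm, 5 min) or added the PETNR inhibitor 1,4,5,6-tetrahydroNADPH (1.2 mg), then incubated to 24 h total. Conversion by GC (DB-Wax); ee by GC (Chirasil-DEX-CB).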

PETNR [5] = molecular target: T1, PETNR; experiment: Aerobic versus anaerobic steady-state reaction rate of PETNR; format: biochemical, Enterobacter cloacae st. PB2; settings: aerobic compared to anaerobic assays
Procedure, shortened: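 NADPH oxidation was followed at 340 nm (365 nm for substrates absorbing at 340 nm) for 2 min at 25 °C. Anaerobic runs used a glove box (<5 ppm O2) with deoxygenated enzyme; aerobic runs were done outside it.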

PETNR [6] = molecular target: T1, PETNR; experiment: Time effect on optical purity of levodione at PETNR 2 μM; format: biochemical, Enterobacter cloacae st. PB2; settings: Supporting Information Table S1
PETNR [7] = molecular target: T1, PETNR; settings: cited from earlier work
[8] = anaerobic, pH 7.0, 25 °C, NADPH 100 μM

SMILES: C/C=C/C#N [crotonitrile]
activity of PETNR towards the substrate (in words) (PETNR [1]): no activity

Km (PETNR [2]; [8]): 13.7 ± 0.5 µM
kcat (PETNR [2]; [8]): 5.52 ± 0.10 s⁻¹
Conv. [%] (PETNR [3]; enzyme 0.002 μM): 2%
Conv. [%] (PETNR [3]; enzyme 0.02 μM): 37%
Conv. [%] (PETNR [3]; enzyme 0.2 μM): >99%
Conv. [%] (PETNR [3]; enzyme 2 μM): >99%
Conv. [%] (PETNR [4]; 0.5 h, PETNR 0.02 μM, pH 7.0): 14%
Conv. [%] (PETNR [4]; 1 h, PETNR 0.02 μM, pH 7.0): 27%
Conv. [%] (PETNR [4]; 1.5 h, PETNR 0.02 μM, pH 7.0): 37%
Conv. [%] (PETNR [4]; 3 h, PETNR 0.02 μM, pH 7.0): 53%
Conv. [%] (PETNR [4]; 4 h, PETNR 0.02 μM, pH 7.0): 69%
Conv. [%] (PETNR [4]; 6 h, PETNR 0.02 μM, pH 7.0): 85%
Conv. [%] (PETNR [4]; 8 h, PETNR 0.02 μM, pH 7.0): 94%
Conv. [%] (PETNR [4]; 12 h, PETNR 0.02 μM, pH 7.0): 98%
Conv. [%] (PETNR [4]; 22 h, PETNR 0.02 μM, pH 7.0): >99%
Conv. [%] (PETNR [4]; 24 h, PETNR 0.02 μM, pH 7.0): >99%
Conv. [%] (PETNR [4]; 24 h, PETNR inhibitor NADPH4 (1.2 mg) added after 8 h): 99%
Conv. [%] (PETNR [4]; 24 h, filtered (10 K filter) after 8 h to remove all enzyme content): 99%
SMILES: CC1=CC(=O)CC(C)(C)C1=O [3a, ketoisophorone]

reduction in the overall steady-state reaction rate (PETNR [5]): 18%
Ki (PETNR [2]): 23.3 ± 1.7 mM
SMILES: O=C1C=CCCC1 [4a, 2-cyclohexenone]

activity of PETNR towards the substrate (in words) (PETNR [1]): inactive
SMILES: O=C1C=C(c2ccccc2)CCC1 [3-phenylcyclohexene-1-one]

activity of PETNR towards the substrate (in words) (PETNR [1]): significant reduction in enzyme activity
SMILES: CC1=CC(=O)CCC1 [15a, 3-methylcyclohexenone]

activity of PETNR towards the substrate (in words) (PETNR [1]): no activity
SMILES: BrC1C=CCCC1 (stereo not drawn) [3-bromocyclohexene]

activity of PETNR towards the substrate (in words) (PETNR [1]): did not reduce
SMILES: O=C(O)/C=C/c1ccccc1 [trans-cinnamic acid]

activity of PETNR towards the substrate (in words) (PETNR [1]): significant reduction in enzyme activity
SMILES: CC1=CC(=O)CC1 [16a, 3-methylcyclopentenone]

rate of racemisation (PETNR [6]): 3 % ee/h
decline in enantiopurity with time (rate of racemisation) (PETNR [4]; PETNR 0.02 μM, pH 7.0, 30 °C, aqueous, non-enzymatic): approximately 3 % ee/h
SMILES: C[C@@H]1CC(=O)CC(C)(C)C1=O [(R)-3b, (R)-Levodione]

SMILES: NC(=O)C1=CN([C@@H]2O[C@H](COP(=O)(O)OP(=O)(O)OC[C@H]3O[C@@H](n4cnc5c(N)ncnc54)[C@H](OP(=O)(O)O)[C@@H]3O)[C@@H](O)[C@H]2O)CCC1 [NADPH4, 1,4,5,6-tetrahydroNADPH]
inhibition of PETNR activity (in words) (PETNR [7]): excellent inhibitor

activity of PETNR towards the substrate (in words) (PETNR [1]): did not reduce
SMILES: O=C(O)C1=CCCCC1 [1-cyclohexene-1-carboxylic acids, 1-cyclohexene-1-carboxylic acid]

SMILES: N#C/C=C/c1ccccc1 [trans-cinnamonitrile]
activity of PETNR towards the substrate (in words) (PETNR [1]): no activity

activity of PETNR towards the substrate (in words) (PETNR [1]): no activity
SMILES: BrC=Cc1ccccc1 [β-bromostyrene]

Ki (PETNR [2]): 3.2 ± 0.7 mM
SMILES: CC1=CC(=O)NC1=O [2a, 2-Methylmaleimide]

activity of PETNR towards the substrate (in words) (PETNR [1]): did not reduce
SMILES: NC(=O)/C=C/c1ccccc1 [trans-cinnamide]

activity of PETNR towards the substrate (in words) (PETNR [1]): did not reduce
SMILES: O=C(O)/C=C(\C(=O)O)c1ccccc1 [3-phenylmaleic acid]

activity of PETNR towards the substrate (in words) (PETNR [1]): did not reduce
SMILES: COC(=O)C1=CCCCC1 [methyl cyclohexenecarboxylate, methyl 1-cyclohexene-1-carboxylate]

reduction in the overall steady-state reaction rate (PETNR [5]): 48%
Km (PETNR [2]; [8]): 102 ± 10.5 µM
kcat (PETNR [2]; [8]): 6.23 ± 0.33 s⁻¹
Ki (PETNR [2]; substrate inhibition, anaerobic, pH 7.0, 25 °C, NADPH 100 μM): 1.93 ± 0.46 mM
SMILES: CCC=C(C)C=O [10a, 2-methylpentenal]

activity of PETNR towards the substrate (in words) (PETNR [1]): no activity
SMILES: N#CC1=CCCCC1 [cyclohexene-1-carbonitrile]

activity of PETNR towards the substrate (in words) (PETNR [1]): did not reduce
SMILES: COC(=O)/C=C/c1ccccc1 [methyl trans-cinnamate]
